Test [1] relates to Mustela putorius furo. Put plainly: In vivo antagonism of cisplatin-induced emesis in ferret measured as emetic episodes, twice the dose of 3 mg/kg and in 3 ferrets. Format: functional. The method, boiled down: (§1)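 Nonfasted castrated male Fitch ferrets (1–1.5 kg) had jugular catheters implanted ≥48 h earlier under anesthesia. Compounds or saline were given iv twice, 5 min before and 90 min after cisplatin (12 mg/kg iv; 12 mg/mL in warm 0.9% saline). Emesis was observed up to 4 h; events within 1 min counted as one episode. Results were given as mean emetic episodes and % protection versus a pooled historical/concurrent control. t test versus saline.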

The subject of test [2] is Mustela putorius furo. Put plainly: In vivo antagonism of cisplatin-induced emesis in ferret measured as emetic episodes, twice the dose of 1 mg/kg and in 3 ferrets. Format: functional. An outline of the steps:
as §1

Test [3] has as its target D(2) dopamine receptor (Rattus norvegicus) (UniProt P61169). Put plainly: In vivo antagonism activity against D2 receptor was measured as stereotypy in rat when administered subcutaneously. Format: functional, organism-based. An outline of the steps: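 Male Long Evans rats (275 g) were dosed sc in dilute aqueous HCl (pH 4.5-5.5) 30 min before apomorphine (1 mg/kg sc).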

For test [4] the target is unchanged. Put plainly: In vivo antagonistic activity against dopamine D2 receptor was measured as catalepsy in rat when administered subcutaneously. Format: functional, organism-based. An outline of the steps: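 Male Long Evans rats (275 g) received graded sc doses in dilute aqueous HCl (pH 4.5-5.5). They were observed 180 min for catalepsy, scored when the animal stayed stationary ≥15 s on a four-cork template.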

The subject of test [5] is Canis familiaris. Put plainly: In vivo antagonism of cisplatin-induced emesis in dog measured as percentage protection for twice the dose of 1 mg/kg in 2 dogs. Format: functional, Canis lupus familiaris. The method, boiled down:
(§2)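 Nonfasted mature male or female beagles were dosed sc twice, 30 min before and 120 min after cisplatin (3 mg/kg iv; 3 mg/mL in warm 0.9% saline, used immediately). Emesis was observed up to 5 h; events within 2 min counted as one episode. Results were given as mean emetic episodes and % protection versus a dynamic control (historical and concurrent saline means pooled). t test versus saline.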

For the next test, the target named is D(2) dopamine receptor (Rattus norvegicus, UniProt P61169). Put plainly: In vitro antagonistic activity against Dopamine receptor D2 was evaluated for the inhibition of [3H]spiperone binding. An outline of the steps:
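Rat striatal membranes were prepared by differential centrifugation in 50 mM Tris pH 7.4 at 4 °C. Membrane protein (10 mg) was incubated 15 min at 37 °C with 0.1 nM [3H]spiperone and varying competitor concentrations. Buffer: 50 mM Tris HCl pH 7.5, 0.1% ascorbic acid, pargyline, 120 mM NaCl, 5 mM KCl, 2 mM CaCl2, 1 mM MgCl2. (+)-Butaclamol defined nonspecific binding. Bound ligand was collected by filtration and scintillation counted. IC50 by log-logit regression.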

For test [6], the system named is Mustela putorius furo. The experiment in a line: In vivo antagonism of cisplatin-induced emesis in ferret measured as percentage protection for twice the dose of 3 mg/kg and in 3 ferrets. Type of test: functional. An outline of the steps: as §1
Test [7] relates to Canis familiaris. Put plainly: Antagonism of cisplatin-induced emesis in dog measured as emetic episodes, twice the dose of 0.3 mg/kg in 2 dogs.(in vivo). Type of test: functional, Canis lupus familiaris. The method, boiled down: as §2
The target of test [8] is D(2) dopamine receptor (Canis lupus familiaris) (UniProt Q9GJU1). Put plainly: In vivo antagonism activity against dopamine D2 receptor was measured as emesis in dog when administered subcutaneously. Format: functional, organism-based.
Chain of D(2) dopamine receptor (Canis lupus familiaris) (Q9GJU1 whole entry): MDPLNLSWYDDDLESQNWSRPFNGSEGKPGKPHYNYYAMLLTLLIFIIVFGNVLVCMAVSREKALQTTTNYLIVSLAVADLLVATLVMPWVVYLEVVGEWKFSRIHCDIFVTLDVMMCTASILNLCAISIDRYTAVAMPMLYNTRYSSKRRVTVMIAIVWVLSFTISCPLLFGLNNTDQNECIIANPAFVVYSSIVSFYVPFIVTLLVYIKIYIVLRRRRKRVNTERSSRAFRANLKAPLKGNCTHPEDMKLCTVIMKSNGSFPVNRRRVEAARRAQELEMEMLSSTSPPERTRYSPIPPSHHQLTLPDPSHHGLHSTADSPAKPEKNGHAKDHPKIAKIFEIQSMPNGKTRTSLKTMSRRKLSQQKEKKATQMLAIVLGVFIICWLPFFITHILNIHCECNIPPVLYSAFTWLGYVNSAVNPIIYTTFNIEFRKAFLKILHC
In test [9] the test system is Canis familiaris. The experiment in a line: In vivo antagonism of cisplatin-induced emesis in dog measured as percentage protection for twice the dose of 0.3 mg/kg in 2 dogs. Format: functional, Canis lupus familiaris. An outline of the steps:
as §2

For test [10], the system named is Canis familiaris. Put plainly: Antagonism of cisplatin-induced emesis in dog measured as emetic episodes, twice the dose of 1 mg/kg in 2 dogs.(in vivo). Format: functional, Canis lupus familiaris. The method, boiled down:
as §2

In test [11] the test system is Mustela putorius furo. The experiment in a line: In vivo antagonism of cisplatin-induced emesis in ferret measured as percentage protection for twice the dose of 1 mg/kg and in 3 ferrets. Format: functional. The settings on record: 1 mg/kg. The method, boiled down: as §1
Test [12] relates to Mustela putorius furo. Put plainly: in vivo antagonism of cisplatin-induced emesis in ferret measured as emetic episodes, twice the dose of 0.3 mg/kg and in 3 ferrets. Type of test: functional. An outline of the steps:
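Nonfasted castrated male Fitch ferrets (1–1.5 kg) carried jugular vein catheters implanted at least 48 h earlier under general anesthesia. Test compound or saline was given iv twice, 5 min before and 90 min after cisplatin (12 mg/kg iv; 12 mg/mL in warm saline). Emesis was watched for 4 h, with events within 1 min counted as one episode. % protection is relative to a pooled historical-plus-concurrent control, with t test versus saline.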

Test [13] relates to Canis familiaris. Put plainly: In vivo antagonism of cisplatin-induced emesis in dog measured as emetic episodes, twice the dose of 0.3 mg/kg in 2 dogs. Type of test: functional, Canis lupus familiaris. The method, boiled down: as §2
Test [14] concerns Mustela putorius furo. Put plainly: In vivo antagonism of cisplatin-induced emesis in ferret measured as emetic episodes, twice the dose of 0.3 mg/kg and in 3 ferrets. Format: functional. The settings on record: in the assay text read “in 2 ferrets” for “in 3 ferrets”. An outline of the steps:
as §1

The test system of test [15] is Canis familiaris. Put plainly: In vivo antagonism of cisplatin-induced emesis in dog measured as emetic episodes, twice the dose of 1 mg/kg in 2 dogs. Type of test: functional, Canis lupus familiaris. The settings on record: 1 mg/kg. An outline of the steps:
as §2

Test [16] relates to Mustela putorius furo. Put plainly: In vitro antagonism of cisplatin-induced emesis in ferret measured as percentage protection for twice the dose of 1 mg/kg and in 3 ferrets. Format: functional. To be noted: in the assay text read “In vivo” for “In vitro”. The method, boiled down:
as §1

Chain of D(2) dopamine receptor (P61169 whole entry): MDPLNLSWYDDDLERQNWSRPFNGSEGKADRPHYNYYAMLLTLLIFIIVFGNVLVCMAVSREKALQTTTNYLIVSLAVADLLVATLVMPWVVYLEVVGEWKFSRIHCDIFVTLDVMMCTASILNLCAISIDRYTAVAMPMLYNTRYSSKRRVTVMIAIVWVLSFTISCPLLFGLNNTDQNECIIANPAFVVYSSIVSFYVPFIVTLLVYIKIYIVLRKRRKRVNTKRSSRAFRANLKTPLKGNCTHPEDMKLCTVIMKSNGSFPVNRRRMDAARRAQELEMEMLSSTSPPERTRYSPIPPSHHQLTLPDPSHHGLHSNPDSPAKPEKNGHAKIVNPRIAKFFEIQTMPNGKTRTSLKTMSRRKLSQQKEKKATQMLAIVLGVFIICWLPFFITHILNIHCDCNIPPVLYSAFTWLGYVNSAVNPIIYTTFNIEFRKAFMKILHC
Chain of D(2) dopamine receptor (Rattus norvegicus) (P61169 whole entry): as above

For orientation: ED50 means the dose at which the effect has come halfway, by size or by number of responders. A lower ED50 goes with greater potency. Usually IC50 stands for the midpoint of a concentration-inhibition curve. Higher therefore signals lower potency. For `CCN(CC)CCNC(=O)c1cc(Cl)c(N)cc1OCCC(C)OC` (centres undefined), the Emetic episodes stood at 1.3 in the test with Mustela putorius furo [1], 4.3 in the test on Mustela putorius furo [2], 8.5 in the test with Canis familiaris [7] and 1.5 in the test with Canis familiaris [10]. Also, the Protection in the test on Mustela putorius furo [2] is listed as 42%; with Canis familiaris [5], 88%; with Mustela putorius furo [6], 82%; in the test on Canis familiaris [9] it was 28%. Besides, the ED50 is more than 40 mg/kg in test [3], more than 40 mg/kg in [4] and more than 3 mg/kg in [8]. The molecule further gave an IC50 at D(2) dopamine receptor of more than 1000 nM.
Consider `CCN(CC)CCNC(=O)c1cc(Cl)c(N)cc1OC[C@@H](C)O` (stereo in doubt; 8e), for which the Emetic episodes in the test on Mustela putorius furo [2] (1 mg/kg) amounted to 2; in the test on Mustela putorius furo [12], 6; in the test with Canis familiaris [13] (0.3 mg/kg) it was 6.5; in the test on Canis familiaris [15], 1. The Protection in the test with Canis familiaris [5] (1 mg/kg) turned out to be 92%; with Mustela putorius furo [11] it was 73%; in the test on Canis familiaris [9] (0.3 mg/kg), 45%; in the test with Mustela putorius furo [14], 18%. Besides, the IC50 at D(2) dopamine receptor is more than 1000 nM.
Take `CCN(CC)CCNC(=O)c1cc(Cl)c(N)cc1OC(C)(C)C(C)=O`: the Emetic episodes in the test with Mustela putorius furo [2] and with Canis familiaris [13] was 2.7 throughout. Besides, the ED50 is more than 40 mg/kg in [3], more than 40 mg/kg in [4] and more than 3 mg/kg in [8]. Moreover, the Protection in the test on Mustela putorius furo [16] stood at 62%; in the test on Canis familiaris [9], 77%. Moreover, the IC50 at D(2) dopamine receptor was more than 1000 nM.

For the origin of these results see ChEMBL document CHEMBL1124174, “Substituted benzamides. 1. Potential nondopaminergic antagonists of chemotherapy-induced nausea and emesis” (J Med Chem, 1988).
